Reference: ChEMBL document CHEMBL3822416, “Design, Synthesis, and Structure-Activity Relationship Study of Novel Indole-2-carboxamide Derivatives as Anti-inflammatory Agents for the Treatment of Sepsis” (J Med Chem, 2016)
The source made the active and inactive calls. The calls are words filed in the database; no cut-off is given here.

Key:
[1] = tested on: RAW264.7; test: Inhibition of LPS-induced IL6 production in mouse RAW264.7 cells at 10 uM preincubated for 30 mins prior to LPS challenge measured after 24 hrs by ELISA; format: functional
In short: (§1)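 RAW 264.7 cells (ATCC) were grown in DMEM with 10% FBS and penicillin/streptomycin at 37 °C, 5% CO2. Cells were seeded at 400,000/well and incubated for 24 h, pretreated with compound for 30 min, then given 0.5 µg/mL LPS for 24 h. Medium TNF-α or IL-6 was measured by ELISA and normalized to total protein of viable cell pellets.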

[2] = tested on: RAW264.7; test: Inhibition of LPS-induced TNF-alpha production in mouse RAW264.7 cells at 10 uM preincubated for 30 mins prior to LPS challenge measured after 24 hrs by ELISA; format: functional; in short: as §1
[3] = tested on: RAW264.7; test: Inhibition of LPS-induced TNF-alpha production in mouse RAW264.7 cells preincubated for 30 mins prior to LPS challenge measured after 24 hrs by ELISA; format: functional, cell-based; in short: as §1
[4] = tested on: RAW264.7; test: Inhibition of LPS-induced IL6 production in mouse RAW264.7 cells preincubated for 30 mins prior to LPS challenge measured after 24 hrs by ELISA; format: functional, cell-based; in short: as §1
[5] = tested on: Mus musculus; test: Downregulation of IL-6 mRNA level in lung of LPS-induced C57BL/6 mouse sepsis model at 10 mg/kg, iv administered 15 mins prior to LPS challenge measured after 6 hrs by RT-qPCR analysis; format: functional, organism-based
In short: (§2)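 Male C57BL/6 mice were given 10 mg/kg by tail-vein injection 15 min before 20 mg/kg LPS and killed after 6 h; lungs were harvested. RNA was extracted with TRIZOL and quantified by real-time quantitative PCR as relative mRNA amount.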

[6] = tested on: Mus musculus; test: Downregulation of COX2 mRNA level in lung of LPS-induced C57BL/6 mouse sepsis model at 10 mg/kg, iv administered 15 mins prior to LPS challenge measured after 6 hrs by RT-qPCR analysis; format: functional, organism-based; in short: as §2
[7] = tested on: Mus musculus; test: Antiinflammatory activity in LPS-induced C57BL/6 mouse sepsis model assessed as inhibition of neutrophils infiltration in lung by measuring MPO activity at 10 mg/kg, iv administered 15 mins prior to LPS challenge measured after 6 hrs in presence of O-dianisidine dihydrochloride relative to control; format: functional, organism-based
In short: (§3)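 Mice were given 10 mg/kg iv 15 min before 20 mg/kg LPS or without LPS; saline served as control, and animals were killed 6 h later. Lung supernatants were incubated with 0.01% H2O2 and O-dianisidine dihydrochloride 0.167 mg/mL for 30 min, with absorbance change at 460 nm. One unit degrades 1 µmol peroxide/min at 37 °C; values are expressed as units/g lung.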

[8] = tested on: Mus musculus; test: Downregulation of IL-12 mRNA level in lung of LPS-induced C57BL/6 mouse sepsis model at 10 mg/kg, iv administered 15 mins prior to LPS challenge measured after 6 hrs by RT-qPCR analysis; format: functional, organism-based; in short: as §2
[9] = tested on: Mus musculus; test: Downregulation of IL-1beta mRNA level in lung of LPS-induced C57BL/6 mouse sepsis model at 10 mg/kg, iv administered 15 mins prior to LPS challenge measured after 6 hrs by RT-qPCR analysis; format: functional, organism-based; in short: as §2
[10] = tested on: Mus musculus; test: Decrease in MPO activity in C57BL/6 mouse lung at 10 mg/kg, iv after 6 hrs in presence of O-dianisidine dihydrochloride relative to control; format: ADME, organism-based; conditions: in vivo; in short: as §3
[11] = tested on: Mus musculus; test: Antiinflammatory activity in LPS-induced C57BL/6 mouse sepsis model assessed as reduction in airspace inflammation in lung at 10 mg/kg, iv administered 15 mins prior to LPS challenge measured after 6 hrs by hematoxylin and eosin staining; format: functional, organism-based
In short: (§4)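 Male C57BL/6 mice (18-22 g), randomized into groups. Compound at 10 mg/kg was given by tail-vein injection 15 min before LPS 20 mg/kg; controls received saline. Animals were sacrificed 6 h after LPS. Lung was fixed in 4% paraformaldehyde, paraffin-embedded, cut at 5 µm and H&E stained. A pathologist, blinded, scored alveolar congestion, hemorrhage, neutrophil infiltration and alveolar wall thickness/hyaline membrane.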

[12] = tested on: Mus musculus; test: Downregulation of TNF-alpha mRNA level in lung of LPS-induced C57BL/6 mouse sepsis model at 10 mg/kg, iv administered 15 mins prior to LPS challenge measured after 6 hrs by RT-qPCR analysis; format: functional, organism-based; in short: as §2
[13] = tested on: Mus musculus; test: Antiinflammatory activity in LPS-induced C57BL/6 mouse sepsis model assessed as inhibition of macrophage infiltration in lung at 10 mg/kg, iv administered 15 mins prior to LPS challenge measured after 6 hrs by F4/80 and hematoxylin-staining based microscopy; format: functional, organism-based
In short: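 C57BL/6 males were dosed with 10 mg/kg iv (tail vein) 15 min before 20 mg/kg LPS and sacrificed 6 h later. Paraffin lung sections had antigen retrieval by pressure cooker in 10 mM citrate pH 6.5, then H2O2, 5% BSA block, anti-F4/80 overnight at 4 °C, HRP secondary, DAB and hematoxylin counterstain. The % F4/80-positive cells was counted in 10 random 200× fields per section.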

[14] = tested on: Mus musculus; test: Antiinflammatory activity in LPS-induced C57BL/6 mouse sepsis model assessed as decrease in pulmonary lobule structural changes at 10 mg/kg, iv administered 15 mins prior to LPS challenge measured after 6 hrs by hematoxylin and eosin staining; format: functional, organism-based; in short: as §4
[15] = tested on: Mus musculus; test: Downregulation of IL-33 mRNA level in lung of LPS-induced C57BL/6 mouse sepsis model at 10 mg/kg, iv administered 15 mins prior to LPS challenge measured after 6 hrs by RT-qPCR analysis; format: functional, organism-based; in short: as §2
[16] = Mus musculus, RAW264.7, read-out: IC50

SMILES	inhibition at 10 µM [1]	inhibition at 10 µM [2]	other results
O=C(Nc1ccc(OCc2ccccc2)c(Cl)c1)c1cc2cc([N+](=O)[O-])ccc2[nH]1	21.5%		inhibition [2]: inactive
CN1CCN(c2ccc(NC(=O)c3cc4cc([N+](=O)[O-])ccc4n3Cc3cccc(F)c3)cc2)CC1	86.4%	22.8%	
O=C(Nc1ccc(OCc2cc(F)cc(F)c2)cc1)c1cc2cc([N+](=O)[O-])ccc2[nH]1	11.2%		inhibition [2]: inactive
CN1CCN(c2ccc(NC(=O)c3cc4cc(NS(C)(=O)=O)ccc4n3Cc3ccc(C(F)(F)F)cc3)cc2)CC1			IC50 [3, 16]: 1.97 µM; IC50 [4, 16]: 4.91 µM
CN1CCN(c2ccc(NC(=O)c3cc4cc([N+](=O)[O-])ccc4n3C)cc2)CC1	87.2%	16%	
CN1CCN(c2ccc(NC(=O)c3cc4cc([N+](=O)[O-])ccc4n3Cc3c(Cl)cccc3Cl)cc2)CC1	93.3%	52.7%	
O=C(NCCc1ccccc1)c1cc2cc([N+](=O)[O-])ccc2[nH]1	8.71%	2.58%	
COc1ccc(Cn2c(C(=O)Nc3ccc(N4CCN(C)CC4)cc3)cc3cc([N+](=O)[O-])ccc32)cc1	64.3%	41.4%	
O=C(Nc1ccc(OCc2ccc(Cl)cc2)cc1)c1cc2cc([N+](=O)[O-])ccc2[nH]1	4.28%		inhibition [2]: inactive
COc1cc(NC(=O)c2cc3cc([N+](=O)[O-])ccc3[nH]2)cc(OC)c1OC	62.3%	45.8%	
COc1ccc(CCNC(=O)c2cc3cc([N+](=O)[O-])ccc3[nH]2)cc1	11.8%	9.75%	
CN1CCN(c2ccc(NC(=O)c3cc4cc([N+](=O)[O-])ccc4[nH]3)cc2)CC1	91%	62.5%	
C=CCn1c(C(=O)Nc2ccc(N3CCN(C)CC3)cc2)cc2cc([N+](=O)[O-])ccc21	58.2%	12.7%	
O=C(Nc1ccc(OCc2cccc(F)c2)c(Cl)c1)c1cc2cc([N+](=O)[O-])ccc2[nH]1			inhibition [1]: inactive; inhibition [2]: inactive
CN1CCN(c2ccc(NC(=O)c3cc4cc([N+](=O)[O-])ccc4n3Cc3ccc(Cl)cc3)cc2)CC1	97.2%	67%	
CN1CCN(c2ccc(NC(=O)c3cc4cc([N+](=O)[O-])ccc4n3Cc3ccc(C(F)(F)F)cc3)cc2)CC1	98.7%	75.1%	IC50 [3, 16]: 2.74 µM; IC50 [4, 16]: 5.09 µM
COc1ccc(COc2ccc(NC(=O)c3cc4cc([N+](=O)[O-])ccc4[nH]3)cc2Cl)cc1	24.8%		inhibition [2]: inactive
CC(C)=CCOc1ccc(NC(=O)c2cc3cc([N+](=O)[O-])ccc3[nH]2)cc1	56.5%	38.6%	
Cc1ccc(C)c(COc2ccc(NC(=O)c3cc4cc([N+](=O)[O-])ccc4[nH]3)cc2Cl)c1	24.9%	2.89%	

SMILES	inhibition at 10 µM [1]	inhibition at 10 µM [2]	other results
CN1CCN(c2ccc(NC(=O)c3cc4cc([N+](=O)[O-])ccc4n3Cc3ccc(Br)cc3)cc2)CC1	93%	31.1%	
CN1CCN(c2ccc(NC(=O)c3cc4cc(N)ccc4n3Cc3ccc(C(F)(F)F)cc3)cc2)CC1			IC50 ([3]; raw264.7): Not Active; IC50 ([4]; raw264.7): Not Active
COc1cc(COc2ccc(NC(=O)c3cc4cc([N+](=O)[O-])ccc4[nH]3)cc2Cl)cc(OC)c1	29%	7.67%	
Cc1cc2cc(NC(=O)c3cc4cc([N+](=O)[O-])ccc4[nH]3)ccc2[nH]1	37%	7.53%	
COc1cccc(COc2ccc(NC(=O)c3cc4cc([N+](=O)[O-])ccc4[nH]3)cc2Cl)c1	21.9%		inhibition [2]: inactive
O=C(Nc1ccc(OCc2cccc(F)c2)cc1)c1cc2cc([N+](=O)[O-])ccc2[nH]1	4.42%		inhibition [2]: inactive
CCC(=O)Nc1ccc2c(c1)cc(C(=O)Nc1ccc(N3CCN(C)CC3)cc1)n2Cc1ccc(C(F)(F)F)cc1			IC50 [3, 16]: 4.1 µM; IC50 [4, 16]: 3.33 µM
CCOc1ccc(NC(=O)c2cc3cc([N+](=O)[O-])ccc3[nH]2)cc1	41.1%	33.8%	
COc1ccc(NC(=O)c2cc3cc([N+](=O)[O-])ccc3[nH]2)cc1	52.8%	8.17%	
Cc1ccc(COc2ccc(NC(=O)c3cc4cc([N+](=O)[O-])ccc4[nH]3)cc2)cc1	1.98%		inhibition [2]: inactive
O=C(Nc1ccc(OCc2c(Cl)cccc2Cl)c(Cl)c1)c1cc2cc([N+](=O)[O-])ccc2[nH]1	29.8%		inhibition [2]: inactive
C=CC(=O)Nc1ccc2c(c1)cc(C(=O)Nc1ccc(N3CCN(C)CC3)cc1)n2Cc1ccc(C(F)(F)F)cc1			IC50 [3, 16]: 1.05 µM; IC50 [4, 16]: 6.28 µM
COc1ccc2c(c1)c(CC(=O)O)c(C)n2C(=O)c1ccc(Cl)cc1 [INDOMETHACIN]	53.6%	24.1%	
O=C(Nc1ccccc1)c1cc2cc([N+](=O)[O-])ccc2[nH]1	49.6%	17.5%	
CCCn1c(-c2c[nH]c3ncccc23)nc2ccc(N3CCN(C)CC3)nc21	69.5%	67.3%	Activity [5]: Active; Activity [6]: inactive; inhibition [7]: Active; Activity [8]: Active; Activity [9]: inactive; Activity [10]: Non-toxic; Activity [11]: Active; Activity [12]: Active; inhibition [13]: Active; Activity [14]: Active; Activity [15]: Active
O=C(Nc1ccc(N2CCOCC2)cc1)c1cc2cc([N+](=O)[O-])ccc2[nH]1	38%	18%	
CN1CCN(c2ccc(NC(=O)c3cc4cc(NC(=O)CCl)ccc4n3Cc3ccc(C(F)(F)F)cc3)cc2)CC1			IC50 [3, 16]: 6.03 µM; IC50 [4, 16]: 2.99 µM
COc1cc(NC(=O)c2cc3cc([N+](=O)[O-])ccc3[nH]2)cc(OC)c1	31.3%	17.2%	
O=C(Nc1ccc(OCc2ccc(C(F)(F)F)cc2)c(Cl)c1)c1cc2cc([N+](=O)[O-])ccc2[nH]1	29.2%		inhibition [2]: inactive
